Rows were chosen to be rich in hits. Some 1.3% of all compounds tested hit in one or more screens of this group.
DAGLB inh: DAGLB lipase inhibitors, primary screen, biochemical, fluorescence, HTS; 0.059% of 340,000 active; inhibition, % at 5.17 µM; AID 504411, 2011; HEK293T DAGLB membrane lysate, EnzChek fluorogenic substrate; in the data active = inhibition above about 34%;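 also: 0% = enzyme with vehicle and 100% = wells lacking enzyme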
hiPSC survival: enhancers of single-cell hiPSC survival, primary screen, ATPlite luminescence | survival enhancement, % at 20 µM | 100% = ROCK inhibitor wells, 0% = DMSO | 0.044% of 360,000 active; in the data active = survival enhancement above about 18%;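 also: cells exposed to compounds for 16 hours before the ATP read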
FAS TE block: FAS thioesterase domain inhibitors, primary screen, biochemical, fluorescence intensity, uHTS; Fatty acid synthase (Homo sapiens), P49327; recombinant FAS-TE, OMFH fluorogenic substrate, fluorescence endpoint; inhibition, % at 15 µM; 0.67% of 360,000 active; AID 602261, 2012;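 active = compounds whose normalised, plate-corrected inhibition of enzyme fluorescence in the single-dose primary screen is 50% or more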;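 also: 0% = DMSO with enzyme and 100% = substrate without enzyme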
SKN-1 block: suppressors of acrylamide-induced Pgst-4::GFP reporter in worms, primary screen, SKN-1 inhibitor project, whole organism, uHTS, GFP/RFP fluorescence ratio, strain VP596. C. elegans VP596 Pgst-4::GFP/RFP ratio, 24 h. inhibition, % at 21.8 µM. 0.49% of 360,000 active. AID 624304, 2012;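 active = interference check ratio from 0.5 to 1.5 plus GFP to RFP signal ratio inhibition reaching or exceeding a fixed threshold, cut at about 30% in these data, passing the limit was not always enough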
MT1-MMP act inh: blockers of MT1-MMP proenzyme processing, primary screen, HT1080 RFP-PRO-GFP cells, GFP/RFP fluorescence | Matrix metalloproteinase-14 (Homo sapiens), P50281 | GFP/RFP ratio fluorescence, overnight; percent of plate control window, DMSO zero | GFP/RFP ratio change, % at 20 µM | 0.061% of 360,000 active;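 active = GFP/RFP ratio change of at least 30% with cell ATP level not reduced by more than half and red fluorescence within 50% of control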
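Read-out: GFP/RFP fluorescence ratio; Test system: RFP-PRO-GFP reporter HT1080 cells; Compound dosing: single-point 20 µM compound, 1% DMSO; Times: overnight compound exposure at 37 °C.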
FAS-TE inh conf: FAS thioesterase domain inhibitors, confirmation, biochemical, fluorescence intensity, single concentration | shares compounds with FAS TE block | recombinant FAS-TE, OMFH fluorogenic substrate | inhibition, % at 15 µM | 45% of 2,300 active | AID 624325, 2012;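 active = compounds inhibiting the enzyme by at least 50% at 15 µM in any one of the replicates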;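 also: 0% = enzyme with DMSO only and 100% = wells lacking enzyme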
* marks the source's active call; other numbers are inactive results; / = not tested or not shown.

SMILES	DAGLB inh	hiPSC survival	FAS TE block	SKN-1 block	MT1-MMP act inh	FAS-TE inh conf
O=[N+]([O-])c1ccc(SNc2ccccc2)c([N+](=O)[O-])c1	10	-3	57*	-2	11	45*
CCCCN(C(C)=O)c1c(CC)nc2ccc(C(=O)NCCCN(C)C)cn12	/	-1	-5	-19	1	/
CCc1ccc(C(=O)COC(=O)c2cc([N+](=O)[O-])ccc2NCCO)cc1	-4	1	84*	-2	5	73*
O=C(NNC(=S)Nc1ccc(Br)cc1)c1cccnc1	6	-1	-3	2	2	/
COc1ccc(N2C(=O)c3ccccc3NC(=O)C2C(=O)Nc2ccc3c(c2)OCCO3)cc1 (centres undefined)	/	/	/	-7	0	/
CN(C)S(=O)(=O)c1ccc(C(=O)Nc2cc(S(=O)(=O)Nc3ccccc3Cl)ccc2N2CCCCC2)cc1	-1	0	73*	10	6	22
COC(=O)c1onc(-c2c(Cl)cccc2Cl)c1C(=O)OC	-5	0	2	7	3	/
O=C(Nc1ccccn1)C(=O)Nc1ccccn1	-1	-1	-4	3	6	/
Cc1ccc(S(=O)(=O)N(C)C)cc1-n1c(SCC(=O)Nc2ccc(F)cc2)nc2ccccc2c1=O	-6	0	54*	7	1	17
COc1ccc(-c2csc3nc(-c4ccccc4F)oc(=O)c23)cc1	5	-1	62*	20	2	51*
C[C@@H]1CCCCO[C@@H](CN(C)S(=O)(=O)c2ccc(F)cc2)[C@@H](C)CN([C@H](C)CO)C(=O)c2cc(NC(=O)c3ccccc3)ccc2O1	0	-3	24	-7	3	/
CCS(=O)(=O)c1ccc2oc(Nc3ccc(OC)cc3)nc2c1	1	0	2	6	2	/
COc1ccc(-c2cc(=O)oc3c(O)c(O)ccc23)cc1	31	-1	7	16	-4	/
CCOc1ccc(CCNC(=O)COC(=O)c2cc([N+](=O)[O-])ccc2N2CCOCC2)cc1OCC	2	0	53*	5	-4	57*
O=C(OCC(=O)N1CCc2ccccc2C1)c1ccc(Cl)c([N+](=O)[O-])c1	-1	0	72*	4	9	71*
O=c1cc2c(nn1Cc1ccccc1)-c1ccccc1CC2	-3	1	-4	7	2	/
COc1cc(S(=O)(=O)Nc2ccc(C)cc2)ccc1N=Cc1c(C)[nH]n(-c2ccccc2)c1=O	-3	1	55*	13	4	40
CC(Oc1ccccc1)C(=O)N1CCC2(CC1)Oc1ccc(F)cc1C(=O)C21CC(c2ccccc2)=NO1 (centres undefined)	-4	3	62*	21	0	7
CC1=C(C(=O)N(C(C)C)C(C)C)CC(CC(=O)NC2CCCC2)C(=O)N1Cc1ccc(F)cc1 (centres undefined)	/	3	-13	3	3	/
O=C(COC(=O)CCc1ccc(S(=O)(=O)N2CCOCC2)cc1)Nc1ncc(C(F)(F)F)cc1Cl	-3	-2	9	4	-5	/
O=C(Oc1cccc(/C=N/Nc2nc(Nc3ccccc3)nc(N3CCOCC3)n2)c1)c1ccco1	-3	-3	62*	1	2	36
CN(c1ccccc1C(=O)N1CCN(c2ccccc2)CC1)S(C)(=O)=O	5	4	-9	29	1	/
O=C1NC(=O)C(=C2CCOC2=O)N1	2	4	-8	13	3	/
CC(C)n1c2ccccc2c2cc([N+](=O)[O-])ccc21	-9	-1	6	11	-3	/

Screening data as filed in PubChem.
